Source: ChEMBL document CHEMBL2057188, “Hybridizing ability and nuclease resistance profile of backbone modified cationic phosphorothioate oligonucleotides” (Bioorg Med Chem, 2012)

Tests used:
[1] = Stability in presence of Crotalus admanteus venom phosphodiesterase assessed as intact compound level at 5.5 uM in 50 mM Tris-Hcl buffer (pH 7.5) containing 10 mM MgCl2 incubated for 15 mins at 37 degC by HPLC; type: ADME; conditions: pH 7.5, 0.25 h
Procedure, shortened: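 12-mers are first trimmed from the 3′ end with the venom 3′-exonuclease to give 7-mer substrates, which are purified by RP-HPLC. These are then re-incubated with enzyme in 50 mM Tris-HCl pH 7.5 with 10 mM MgCl2 at 37 °C for 15 min. The enzyme is heat-inactivated at 90 °C for 5 min, and the fraction of intact ODN remaining is quantified by HPLC.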

Nucleic Acid [2] = test: (§1) DNA hybridizing activity at single stranded DNA assessed as thermal stability of duplexes formed between compound and complimentary ssDNA by measuring melting temperature at 4 uM in presence of 10 mM pH 7.2 sodium phosphate buffer containing 100 mM NaCl by UV based melting experiment; type: nucleic-acid assay
Nucleic Acid [3] = test: (§2) DNA hybridizing activity at single stranded RNA assessed as thermal stability of duplexes formed between compound and complimentary ssRNA by measuring melting temperature at 4 uM in presence of 10 mM pH 7.2 sodium phosphate buffer containing 100 mM NaCl by UV based melting experiment; type: nucleic-acid assay
Nucleic Acid [4] = test: as §1, with “measuring change in” for “measuring”, “experiment relative to untreated control” for “experiment”; type: nucleic-acid assay
Nucleic Acid [5] = test: (§3) DNA hybridizing activity at 22 bp double stranded DNA assessed as thermal stability of duplexes formed between compound and complimentary dsDNA by measuring melting temperature at 1.5 uM in presence of 7 mM pH 5.5 sodium phosphate buffer containing 140 mM K, 10 mM MgCl2 by UV based melting experiment; type: nucleic-acid assay
Nucleic Acid [6] = test: as §3, with “measuring change in” for “measuring”; type: nucleic-acid assay
Nucleic Acid [7] = test: as §2, with “measuring change in” for “measuring”, “experiment relative to untreated control” for “experiment”; type: nucleic-acid assay

SMILES | Stability [1] | Tm (Nucleic Acid [2]) | Tm (Nucleic Acid [3]) | ΔTm (Nucleic Acid [4]) | Tm (Nucleic Acid [5]) | ΔTm (Nucleic Acid [6]) | ΔTm (Nucleic Acid [7])
Cc1cn([C@H]2C[C@H](OP(=O)(O)O)[C@@H](CO[P@@](=O)(O[C@H]3C[C@H](n4cc(C)c(=O)[nH]c4=O)O[C@@H]3COP(=O)(O)O[C@H]3C[C@H](n4cc(C)c(=O)[nH]c4=O)O[C@@H]3COP(=O)(O)O[C@H]3C[C@H](n4cc(C)c(=O)[nH]c4=O)O[C@@H]3COP(=O)(O)O[C@H]3C[C@H](n4ccc(N)nc4=O)O[C@@H]3COP(=O)(O)O[C@H]3C[C@H](n4ccc(N)nc4=O)O[C@@H]3COP(=O)(O)O[C@H]3C[C@H](n4ccc(N)nc4=O)O[C@@H]3CO)SCCCCCCN)O2)c(=O)[nH]c1=O | Stable | – | – | – | – | – | –
Cc1cn([C@H]2C[C@H](OP(=O)(O)O)[C@@H](CO[P@@](=O)(O[C@H]3C[C@H](n4cc(C)c(=O)[nH]c4=O)O[C@@H]3COP(=O)(O)O[C@H]3C[C@H](n4cc(C)c(=O)[nH]c4=O)O[C@@H]3COP(=O)(O)O[C@H]3C[C@H](n4cc(C)c(=O)[nH]c4=O)O[C@@H]3COP(=O)(O)O[C@H]3C[C@H](n4ccc(N)nc4=O)O[C@@H]3COP(=O)(O)O[C@H]3C[C@H](n4ccc(N)nc4=O)O[C@@H]3COP(=O)(O)O[C@H]3C[C@H](n4ccc(N)nc4=O)O[C@@H]3CO)SCCN)O2)c(=O)[nH]c1=O | Stable | – | – | – | – | – | –
Cc1cn([C@H]2C[C@H](OP(=O)(O)O)[C@@H](CO[P@](=O)(O[C@H]3C[C@H](n4cc(C)c(=O)[nH]c4=O)O[C@@H]3COP(=O)(O)O[C@H]3C[C@H](n4cc(C)c(=O)[nH]c4=O)O[C@@H]3COP(=O)(O)O[C@H]3C[C@H](n4cc(C)c(=O)[nH]c4=O)O[C@@H]3COP(=O)(O)O[C@H]3C[C@H](n4ccc(N)nc4=O)O[C@@H]3COP(=O)(O)O[C@H]3C[C@H](n4ccc(N)nc4=O)O[C@@H]3COP(=O)(O)O[C@H]3C[C@H](n4ccc(N)nc4=O)O[C@@H]3CO)SCCN)O2)c(=O)[nH]c1=O | Stable | – | – | – | – | – | –
Cc1cn([C@H]2C[C@H](OP(=O)(O)O)[C@@H](CO[P@](=O)(S)O[C@H]3C[C@H](n4cc(C)c(=O)[nH]c4=O)O[C@@H]3COP(=O)(O)O[C@H]3C[C@H](n4cc(C)c(=O)[nH]c4=O)O[C@@H]3COP(=O)(O)O[C@H]3C[C@H](n4cc(C)c(=O)[nH]c4=O)O[C@@H]3COP(=O)(O)O[C@H]3C[C@H](n4ccc(N)nc4=O)O[C@@H]3COP(=O)(O)O[C@H]3C[C@H](n4ccc(N)nc4=O)O[C@@H]3COP(=O)(O)O[C@H]3C[C@H](n4ccc(N)nc4=O)O[C@@H]3CO)O2)c(=O)[nH]c1=O | Stable | – | – | – | – | – | –
Cc1cn([C@H]2C[C@H](OP(=O)(O)O)[C@@H](CO[P@@](=O)(S)O[C@H]3C[C@H](n4cc(C)c(=O)[nH]c4=O)O[C@@H]3COP(=O)(O)O[C@H]3C[C@H](n4cc(C)c(=O)[nH]c4=O)O[C@@H]3COP(=O)(O)O[C@H]3C[C@H](n4cc(C)c(=O)[nH]c4=O)O[C@@H]3COP(=O)(O)O[C@H]3C[C@H](n4ccc(N)nc4=O)O[C@@H]3COP(=O)(O)O[C@H]3C[C@H](n4ccc(N)nc4=O)O[C@@H]3COP(=O)(O)O[C@H]3C[C@H](n4ccc(N)nc4=O)O[C@@H]3CO)O2)c(=O)[nH]c1=O | Stable | – | – | – | – | – | –
Cc1cn([C@H]2C[C@H](OP(=O)(O)OC[C@H]3O[C@@H](n4cc(C)c(=O)[nH]c4=O)C[C@@H]3OP(=O)(O)OC[C@H]3O[C@@H](n4cc(C)c(=O)[nH]c4=O)C[C@@H]3O[P@](=O)(OC[C@H]3O[C@@H](n4cc(C)c(=O)[nH]c4=O)C[C@@H]3OP(=O)(O)OC[C@H]3O[C@@H](n4cc(C)c(=O)[nH]c4=O)C[C@@H]3OP(=O)(O)OC[C@H]3O[C@@H](n4cc(C)c(=O)[nH]c4=O)C[C@@H]3OP(=O)(O)OC[C@H]3O[C@@H](n4ccc(N)nc4=O)C[C@@H]3OP(=O)(O)OC[C@H]3O[C@@H](n4ccc(N)nc4=O)C[C@@H]3OP(=O)(O)OC[C@H]3O[C@@H](n4ccc(N)nc4=O)C[C@@H]3OP(=O)(O)O)SCCNCCCN)[C@@H](COP(=O)(O)O[C@H]3C[C@H](n4ccc(N)nc4=O)O[C@@H]3COP(=O)(O)O[C@H]3C[C@H](n4ccc(N)nc4=O)O[C@@H]3COP(=O)(O)O[C@H]3C[C@H](n4ccc(N)nc4=O)O[C@@H]3CO)O2)c(=O)[nH]c1=O | – | 40 °C | 44 °C | -2 °C | 25 °C | -1 °C | -2 °C
Cc1cn([C@H]2C[C@H](OP(=O)(O)OC[C@H]3O[C@@H](n4cc(C)c(=O)[nH]c4=O)C[C@@H]3OP(=O)(O)OC[C@H]3O[C@@H](n4cc(C)c(=O)[nH]c4=O)C[C@@H]3O[P@](=O)(OC[C@H]3O[C@@H](n4cc(C)c(=O)[nH]c4=O)C[C@@H]3OP(=O)(O)OC[C@H]3O[C@@H](n4cc(C)c(=O)[nH]c4=O)C[C@@H]3OP(=O)(O)OC[C@H]3O[C@@H](n4cc(C)c(=O)[nH]c4=O)C[C@@H]3OP(=O)(O)OC[C@H]3O[C@@H](n4ccc(N)nc4=O)C[C@@H]3OP(=O)(O)OC[C@H]3O[C@@H](n4ccc(N)nc4=O)C[C@@H]3OP(=O)(O)OC[C@H]3O[C@@H](n4ccc(N)nc4=O)C[C@@H]3OP(=O)(O)O)SCCCCCN)[C@@H](COP(=O)(O)O[C@H]3C[C@H](n4ccc(N)nc4=O)O[C@@H]3COP(=O)(O)O[C@H]3C[C@H](n4ccc(N)nc4=O)O[C@@H]3COP(=O)(O)O[C@H]3C[C@H](n4ccc(N)nc4=O)O[C@@H]3CO)O2)c(=O)[nH]c1=O | – | 39 °C | 42 °C | -3 °C | 24 °C | -2 °C | -4 °C
Cc1cn([C@H]2C[C@H](OP(=O)(O)OC[C@H]3O[C@@H](n4cc(C)c(=O)[nH]c4=O)C[C@@H]3OP(=O)(O)OC[C@H]3O[C@@H](n4cc(C)c(=O)[nH]c4=O)C[C@@H]3O[P@](=O)(OC[C@H]3O[C@@H](n4cc(C)c(=O)[nH]c4=O)C[C@@H]3OP(=O)(O)OC[C@H]3O[C@@H](n4cc(C)c(=O)[nH]c4=O)C[C@@H]3OP(=O)(O)OC[C@H]3O[C@@H](n4cc(C)c(=O)[nH]c4=O)C[C@@H]3OP(=O)(O)OC[C@H]3O[C@@H](n4ccc(N)nc4=O)C[C@@H]3OP(=O)(O)OC[C@H]3O[C@@H](n4ccc(N)nc4=O)C[C@@H]3OP(=O)(O)OC[C@H]3O[C@@H](n4ccc(N)nc4=O)C[C@@H]3OP(=O)(O)O)SCCN3CCNCC3)[C@@H](COP(=O)(O)O[C@H]3C[C@H](n4ccc(N)nc4=O)O[C@@H]3COP(=O)(O)O[C@H]3C[C@H](n4ccc(N)nc4=O)O[C@@H]3COP(=O)(O)O[C@H]3C[C@H](n4ccc(N)nc4=O)O[C@@H]3CO)O2)c(=O)[nH]c1=O | – | 40 °C | 44 °C | -2 °C | 24 °C | -2 °C | -2 °C
Cc1cn([C@H]2C[C@H](OP(=O)(O)OC[C@H]3O[C@@H](n4cc(C)c(=O)[nH]c4=O)C[C@@H]3OP(=O)(O)OC[C@H]3O[C@@H](n4cc(C)c(=O)[nH]c4=O)C[C@@H]3O[P@](=O)(OC[C@H]3O[C@@H](n4cc(C)c(=O)[nH]c4=O)C[C@@H]3OP(=O)(O)OC[C@H]3O[C@@H](n4cc(C)c(=O)[nH]c4=O)C[C@@H]3OP(=O)(O)OC[C@H]3O[C@@H](n4cc(C)c(=O)[nH]c4=O)C[C@@H]3OP(=O)(O)OC[C@H]3O[C@@H](n4ccc(N)nc4=O)C[C@@H]3OP(=O)(O)OC[C@H]3O[C@@H](n4ccc(N)nc4=O)C[C@@H]3OP(=O)(O)OC[C@H]3O[C@@H](n4ccc(N)nc4=O)C[C@@H]3OP(=O)(O)O)SCCN)[C@@H](COP(=O)(O)O[C@H]3C[C@H](n4ccc(N)nc4=O)O[C@@H]3COP(=O)(O)O[C@H]3C[C@H](n4ccc(N)nc4=O)O[C@@H]3COP(=O)(O)O[C@H]3C[C@H](n4ccc(N)nc4=O)O[C@@H]3CO)O2)c(=O)[nH]c1=O | – | 41 °C | 43 °C | -1 °C | 24 °C | -2 °C | -3 °C
Cc1cn([C@H]2C[C@H](OP(=O)(O)O)[C@@H](CO[P@](=O)(O[C@H]3C[C@H](n4cc(C)c(=O)[nH]c4=O)O[C@@H]3COP(=O)(O)O[C@H]3C[C@H](n4cc(C)c(=O)[nH]c4=O)O[C@@H]3COP(=O)(O)O[C@H]3C[C@H](n4cc(C)c(=O)[nH]c4=O)O[C@@H]3COP(=O)(O)O[C@H]3C[C@H](n4ccc(N)nc4=O)O[C@@H]3COP(=O)(O)O[C@H]3C[C@H](n4ccc(N)nc4=O)O[C@@H]3COP(=O)(O)O[C@H]3C[C@H](n4ccc(N)nc4=O)O[C@@H]3CO)SCCCCCCN)O2)c(=O)[nH]c1=O | Stable | – | – | – | – | – | –
